In ChEMBL document CHEMBL5696442, “Discovery of type II inhibitors of TGFβ-activated kinase 1 (TAK1) and mitogen-activated protein kinase kinase kinase kinase 2 (MAP4K2)” (J Med Chem, 2015):
Calls of active or inactive are those of the source. The calls are words filed in the database; no cut-off is given here.

How the values were obtained:
GEN2.2 [1] = assay: Inhibition of CL097 induced p-105 phosphorylation level in human GEN2.2 cells at 1 uM preincubated with compound for 1 hr followed by CL097 stimulation and measured after 30 mins by Western blot analysis; assay type: functional, cell-based
Procedure, shortened: (§1)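 Gen2.2 cells were pretreated with compound at 1 μM for 1 h, then stimulated with CL097 for 30 min. Lysates were analysed by Western blot for phosphorylation of p105, p38 and JNK1/2.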

[2] = target: Mitogen-activated protein kinase kinase kinase 20 (Homo sapiens, UniProt Q9NYL2); assay: Inhibition of ZAK Lys1 labeling site in human Huh-7 cell lysate at 1 uM by KiNativ Profiling analysis relative to control; assay type: subcellular
GEN2.2 [3] = assay: Inhibition of CL097 induced p38 phosphorylation level in human GEN2.2 cells at 1 uM preincubated with compound for 1 hr followed by CL097 stimulation and measured after 30 mins by Western blot analysis; assay type: functional, cell-based; procedure, shortened: as §1
[4] = target: Serine/threonine-protein kinase 32C (Homo sapiens) (UniProt Q86UX6); assay: Inhibition of YANK3 Lys2 labeling site in human A-375 cells at 5 uM by KiNativ Profiling analysis relative to control; assay type: cell-based
[5] = target: 5'-AMP-activated protein kinase catalytic subunit alpha-1 (Homo sapiens) (UniProt Q13131); assay: Inhibition of AMPKa1 Lys1 labeling site in human A-375 cells at 0.05 uM by KiNativ Profiling analysis relative to control; assay type: cell-based
[6] = target: Cyclin-dependent kinase 4 (Homo sapiens) (UniProt P11802); assay: Inhibition of CDK4 Lys2 labeling site in human A-375 cells at 5 uM by KiNativ Profiling analysis relative to control; assay type: cell-based
Procedure, shortened: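 Live A375 melanoma cells were treated with compound at 5 or 0.5 μM. The cells were then lysed, and the lysates were labeled with a lysine-reactive ATP or ADP-biotin acyl probe (KiNativ). Inhibition is the compound's protection of each kinase labeling-site peptide from probe labeling, relative to untreated control.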

[7] = target: Wee1-like protein kinase (Homo sapiens) (UniProt P30291); assay: Inhibition of Wee1 Lys2 labeling site in human A-375 cells at 0.5 uM by KiNativ Profiling analysis relative to control; assay type: cell-based
[8] = target: Serine/threonine-protein kinase Nek7 (Homo sapiens) (UniProt Q8TDX7); assay: Inhibition of NEK7 Lys2 labeling site in human A-375 cells at 0.5 uM by KiNativ Profiling analysis relative to control; assay type: cell-based
[9] = target: Mitogen-activated protein kinase 14 (Homo sapiens, UniProt Q16539); assay: Inhibition of p38 alpha (unknown origin) by KiNativ Profiling analysis
[10] = target: T1, Serine/threonine-protein kinase 3 (Homo sapiens) (UniProt Q13188); assay: Inhibition of MST2 Lys1 labeling site in human A-375 cells at 0.05 uM by KiNativ Profiling analysis relative to control; assay type: cell-based
T1 sequence (whole entry): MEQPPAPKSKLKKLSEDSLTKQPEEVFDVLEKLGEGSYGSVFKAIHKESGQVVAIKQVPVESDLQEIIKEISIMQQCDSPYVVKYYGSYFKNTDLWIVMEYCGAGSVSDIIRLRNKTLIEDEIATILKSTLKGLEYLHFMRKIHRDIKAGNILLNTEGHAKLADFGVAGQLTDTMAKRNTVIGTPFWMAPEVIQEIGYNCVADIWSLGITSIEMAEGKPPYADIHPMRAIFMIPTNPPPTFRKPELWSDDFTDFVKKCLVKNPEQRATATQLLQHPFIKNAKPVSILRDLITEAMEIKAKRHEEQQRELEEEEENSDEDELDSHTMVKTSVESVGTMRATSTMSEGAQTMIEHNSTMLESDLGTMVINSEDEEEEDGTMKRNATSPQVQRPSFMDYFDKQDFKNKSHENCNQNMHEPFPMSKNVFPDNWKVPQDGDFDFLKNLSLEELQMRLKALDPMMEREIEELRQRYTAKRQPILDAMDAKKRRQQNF

[11] = target: T2, Serine/threonine-protein kinase TBK1 (Homo sapiens) (UniProt Q9UHD2); assay: Inhibition of TBK1 Lys2 labeling site in human A-375 cells at 0.5 uM by KiNativ Profiling analysis relative to control; assay type: cell-based
T2 sequence (whole entry): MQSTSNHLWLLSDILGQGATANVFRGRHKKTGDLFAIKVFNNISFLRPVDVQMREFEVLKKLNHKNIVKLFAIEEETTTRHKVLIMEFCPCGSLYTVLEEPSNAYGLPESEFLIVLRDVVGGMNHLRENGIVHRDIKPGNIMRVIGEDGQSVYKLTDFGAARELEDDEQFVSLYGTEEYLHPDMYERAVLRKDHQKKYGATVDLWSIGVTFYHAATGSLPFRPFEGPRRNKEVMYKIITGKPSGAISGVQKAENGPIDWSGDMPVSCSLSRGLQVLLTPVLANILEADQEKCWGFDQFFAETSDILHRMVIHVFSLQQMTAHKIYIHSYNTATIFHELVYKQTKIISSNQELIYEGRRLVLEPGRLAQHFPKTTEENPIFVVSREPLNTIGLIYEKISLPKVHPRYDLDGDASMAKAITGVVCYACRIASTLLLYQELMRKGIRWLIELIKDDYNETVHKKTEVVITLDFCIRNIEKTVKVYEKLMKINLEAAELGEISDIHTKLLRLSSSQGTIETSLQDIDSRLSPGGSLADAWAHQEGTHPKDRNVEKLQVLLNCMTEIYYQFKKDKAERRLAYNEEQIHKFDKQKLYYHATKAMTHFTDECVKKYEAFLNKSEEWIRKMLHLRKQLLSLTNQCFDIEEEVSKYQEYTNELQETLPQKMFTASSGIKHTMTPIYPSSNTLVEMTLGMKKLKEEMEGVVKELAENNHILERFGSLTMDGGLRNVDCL

[12] = target: Cyclin-dependent kinase 10 (Homo sapiens) (UniProt Q15131); assay: Inhibition of CDK10 Lys2 labeling site in human A-375 cells at 0.05 uM by KiNativ Profiling analysis relative to control; assay type: cell-based
[13] = target: 5'-AMP-activated protein kinase catalytic subunit alpha-1 (Homo sapiens) (UniProt Q13131); assay: Inhibition of AMPKa1 ATP Loop labeling site in human A-375 cells at 0.5 uM by KiNativ Profiling analysis relative to control; assay type: cell-based
Procedure, shortened: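 Live A375 melanoma cells were treated with compound at 5 or 0.5 μM, then lysed. The lysates were labeled with a lysine-reactive ATP or ADP-biotin probe. Kinase protection from probe labeling was measured by KiNativ.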

[14] = target: Serine/threonine-protein kinase 10 (Homo sapiens) (UniProt O94804); assay: Inhibition of LOK Lys1 labeling site harbouring NKETGALAAAKVIETK in human A-375 cells at 0.5 uM by KiNativ Profiling analysis relative to control; assay type: cell-based
[15] = target: Casein kinase II subunit alpha (Homo sapiens) (UniProt P68400); assay: Inhibition of CK2a1 Protein Kinase Domain in human A-375 cells at 5 uM by KiNativ Profiling analysis relative to control; assay type: cell-based
Procedure, shortened: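 Intact A375 melanoma cells were treated with compound at 5 or 0.5 μM, then lysed. Lysate kinases were labeled with a lysine-reactive ATP or ADP-biotin probe (KiNativ). Inhibition is read as protection of each kinase labeling site from probe labeling.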

[16] = target: RAF proto-oncogene serine/threonine-protein kinase (Homo sapiens, UniProt P04049); assay: Inhibition of RAF1 Lys2 labeling site in human A-375 cells at 0.05 uM by KiNativ Profiling analysis relative to control; assay type: cell-based
Chain of RAF proto-oncogene serine/threonine-protein kinase (P04049 whole entry): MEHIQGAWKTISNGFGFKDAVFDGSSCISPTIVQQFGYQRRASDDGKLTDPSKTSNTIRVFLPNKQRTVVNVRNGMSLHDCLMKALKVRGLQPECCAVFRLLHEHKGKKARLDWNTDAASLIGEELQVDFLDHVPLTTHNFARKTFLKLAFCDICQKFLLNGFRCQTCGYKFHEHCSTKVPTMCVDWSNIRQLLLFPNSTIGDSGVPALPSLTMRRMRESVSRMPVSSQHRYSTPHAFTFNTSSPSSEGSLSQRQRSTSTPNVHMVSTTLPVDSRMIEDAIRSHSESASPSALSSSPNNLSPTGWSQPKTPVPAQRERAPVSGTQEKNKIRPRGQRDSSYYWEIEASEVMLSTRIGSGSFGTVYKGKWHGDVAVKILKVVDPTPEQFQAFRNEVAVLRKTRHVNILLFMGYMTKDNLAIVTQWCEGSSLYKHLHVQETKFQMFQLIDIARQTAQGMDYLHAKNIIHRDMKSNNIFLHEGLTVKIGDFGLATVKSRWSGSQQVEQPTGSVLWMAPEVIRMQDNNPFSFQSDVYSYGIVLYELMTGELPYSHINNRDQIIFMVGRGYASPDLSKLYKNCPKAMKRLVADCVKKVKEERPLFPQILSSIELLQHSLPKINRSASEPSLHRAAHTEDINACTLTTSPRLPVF

Chain of 5'-AMP-activated protein kinase catalytic subunit alpha-1 (Homo sapiens) (Q13131 whole entry, looked up): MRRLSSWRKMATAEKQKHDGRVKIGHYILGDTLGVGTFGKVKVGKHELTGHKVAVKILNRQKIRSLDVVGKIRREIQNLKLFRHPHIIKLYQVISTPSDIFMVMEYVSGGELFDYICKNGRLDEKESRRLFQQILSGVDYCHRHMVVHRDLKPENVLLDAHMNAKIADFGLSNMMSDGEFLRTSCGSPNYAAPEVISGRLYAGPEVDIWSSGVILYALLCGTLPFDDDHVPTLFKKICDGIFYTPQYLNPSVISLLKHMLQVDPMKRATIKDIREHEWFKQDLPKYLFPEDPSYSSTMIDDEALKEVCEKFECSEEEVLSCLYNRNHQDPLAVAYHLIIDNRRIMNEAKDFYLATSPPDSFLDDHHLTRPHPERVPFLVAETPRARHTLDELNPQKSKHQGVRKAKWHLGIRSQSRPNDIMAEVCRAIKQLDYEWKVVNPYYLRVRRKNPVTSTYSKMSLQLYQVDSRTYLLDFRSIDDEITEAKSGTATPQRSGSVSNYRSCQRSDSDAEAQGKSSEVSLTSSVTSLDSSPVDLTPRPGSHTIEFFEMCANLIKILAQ
Chain of Cyclin-dependent kinase 4 (Homo sapiens) (P11802 whole entry): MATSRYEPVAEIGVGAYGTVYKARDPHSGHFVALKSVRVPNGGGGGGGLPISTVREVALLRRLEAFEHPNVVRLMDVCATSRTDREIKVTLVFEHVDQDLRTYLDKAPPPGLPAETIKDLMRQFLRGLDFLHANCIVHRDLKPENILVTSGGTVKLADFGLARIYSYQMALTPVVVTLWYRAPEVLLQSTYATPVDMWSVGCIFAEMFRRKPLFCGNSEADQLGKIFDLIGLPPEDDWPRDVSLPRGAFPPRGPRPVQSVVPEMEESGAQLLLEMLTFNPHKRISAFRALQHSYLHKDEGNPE
Chain of Serine/threonine-protein kinase 32C (Homo sapiens) (Q86UX6 whole entry): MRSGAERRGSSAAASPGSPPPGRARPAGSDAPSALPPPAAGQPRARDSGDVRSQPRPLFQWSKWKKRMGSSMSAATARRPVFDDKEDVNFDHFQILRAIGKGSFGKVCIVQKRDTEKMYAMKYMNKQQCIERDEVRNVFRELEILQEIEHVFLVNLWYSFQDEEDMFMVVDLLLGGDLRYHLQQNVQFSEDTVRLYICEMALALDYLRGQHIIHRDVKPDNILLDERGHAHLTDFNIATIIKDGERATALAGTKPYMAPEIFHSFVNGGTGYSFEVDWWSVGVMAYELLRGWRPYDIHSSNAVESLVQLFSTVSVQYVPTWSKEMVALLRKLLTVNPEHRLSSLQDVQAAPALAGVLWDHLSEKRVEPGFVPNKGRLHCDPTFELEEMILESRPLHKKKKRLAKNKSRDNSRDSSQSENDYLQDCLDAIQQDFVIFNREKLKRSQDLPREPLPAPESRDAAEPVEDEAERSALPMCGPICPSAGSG
Chain of Serine/threonine-protein kinase 10 (Homo sapiens) (O94804 whole entry, looked up, the tested form may be a part): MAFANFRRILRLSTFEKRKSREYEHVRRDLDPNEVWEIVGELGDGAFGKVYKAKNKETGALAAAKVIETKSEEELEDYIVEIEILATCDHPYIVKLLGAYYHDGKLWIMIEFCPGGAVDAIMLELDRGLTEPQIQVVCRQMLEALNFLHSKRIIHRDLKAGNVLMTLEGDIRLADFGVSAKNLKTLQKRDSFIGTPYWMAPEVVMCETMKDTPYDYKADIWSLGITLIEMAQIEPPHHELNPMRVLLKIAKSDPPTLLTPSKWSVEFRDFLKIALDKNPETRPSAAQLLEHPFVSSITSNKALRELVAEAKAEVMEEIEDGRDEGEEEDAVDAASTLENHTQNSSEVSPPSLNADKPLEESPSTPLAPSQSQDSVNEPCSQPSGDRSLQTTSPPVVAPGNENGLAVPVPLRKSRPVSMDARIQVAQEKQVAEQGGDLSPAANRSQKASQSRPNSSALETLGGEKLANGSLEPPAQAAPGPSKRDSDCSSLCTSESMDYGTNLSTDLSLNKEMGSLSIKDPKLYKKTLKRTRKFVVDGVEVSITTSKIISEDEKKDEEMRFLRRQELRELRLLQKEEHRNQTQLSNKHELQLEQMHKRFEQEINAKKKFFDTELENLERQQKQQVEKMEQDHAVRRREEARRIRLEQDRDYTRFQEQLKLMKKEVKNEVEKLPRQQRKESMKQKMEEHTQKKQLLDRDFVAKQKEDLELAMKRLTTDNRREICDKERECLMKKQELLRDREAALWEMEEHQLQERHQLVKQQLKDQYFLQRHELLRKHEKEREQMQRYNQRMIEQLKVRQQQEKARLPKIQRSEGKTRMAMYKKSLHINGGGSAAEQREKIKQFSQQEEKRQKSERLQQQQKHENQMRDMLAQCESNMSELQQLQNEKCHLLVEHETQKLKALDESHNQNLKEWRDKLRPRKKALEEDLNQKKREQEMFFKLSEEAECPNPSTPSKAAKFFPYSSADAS
Chain of Mitogen-activated protein kinase 14 (Q16539 whole entry): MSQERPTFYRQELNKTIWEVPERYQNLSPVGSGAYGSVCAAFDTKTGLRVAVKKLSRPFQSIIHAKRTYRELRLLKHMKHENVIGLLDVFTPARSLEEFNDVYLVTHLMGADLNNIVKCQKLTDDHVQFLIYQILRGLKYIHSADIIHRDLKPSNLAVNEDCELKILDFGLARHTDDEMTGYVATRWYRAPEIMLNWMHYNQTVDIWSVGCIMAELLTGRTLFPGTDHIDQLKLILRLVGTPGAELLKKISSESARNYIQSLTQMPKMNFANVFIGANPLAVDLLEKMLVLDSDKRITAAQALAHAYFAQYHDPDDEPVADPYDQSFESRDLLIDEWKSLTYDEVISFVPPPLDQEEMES
Chain of Cyclin-dependent kinase 10 (Homo sapiens) (Q15131 whole entry): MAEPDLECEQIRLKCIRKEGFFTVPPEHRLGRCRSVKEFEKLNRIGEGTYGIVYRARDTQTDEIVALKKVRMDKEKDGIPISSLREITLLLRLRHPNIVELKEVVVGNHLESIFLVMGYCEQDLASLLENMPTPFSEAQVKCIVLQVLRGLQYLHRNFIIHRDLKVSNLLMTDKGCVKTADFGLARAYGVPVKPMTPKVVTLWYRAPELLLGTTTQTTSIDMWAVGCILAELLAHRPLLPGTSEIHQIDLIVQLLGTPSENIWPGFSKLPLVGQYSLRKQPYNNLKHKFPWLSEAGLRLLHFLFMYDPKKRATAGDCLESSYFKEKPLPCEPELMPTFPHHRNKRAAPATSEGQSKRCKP
Chain of Casein kinase II subunit alpha (Homo sapiens) (P68400 whole entry, looked up, the tested form may be a part): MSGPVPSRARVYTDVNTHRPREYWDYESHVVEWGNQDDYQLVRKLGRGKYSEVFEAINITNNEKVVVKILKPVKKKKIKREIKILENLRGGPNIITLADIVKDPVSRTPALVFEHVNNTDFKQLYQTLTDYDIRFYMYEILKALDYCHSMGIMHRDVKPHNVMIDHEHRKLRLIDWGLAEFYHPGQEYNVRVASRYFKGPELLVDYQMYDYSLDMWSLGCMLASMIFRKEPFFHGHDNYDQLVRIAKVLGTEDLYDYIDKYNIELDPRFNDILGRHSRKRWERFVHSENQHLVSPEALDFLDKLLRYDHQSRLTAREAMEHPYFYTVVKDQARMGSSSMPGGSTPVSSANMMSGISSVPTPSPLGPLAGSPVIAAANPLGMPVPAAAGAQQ
Chain of Mitogen-activated protein kinase kinase kinase 20 (Q9NYL2 2-800 limits assumed): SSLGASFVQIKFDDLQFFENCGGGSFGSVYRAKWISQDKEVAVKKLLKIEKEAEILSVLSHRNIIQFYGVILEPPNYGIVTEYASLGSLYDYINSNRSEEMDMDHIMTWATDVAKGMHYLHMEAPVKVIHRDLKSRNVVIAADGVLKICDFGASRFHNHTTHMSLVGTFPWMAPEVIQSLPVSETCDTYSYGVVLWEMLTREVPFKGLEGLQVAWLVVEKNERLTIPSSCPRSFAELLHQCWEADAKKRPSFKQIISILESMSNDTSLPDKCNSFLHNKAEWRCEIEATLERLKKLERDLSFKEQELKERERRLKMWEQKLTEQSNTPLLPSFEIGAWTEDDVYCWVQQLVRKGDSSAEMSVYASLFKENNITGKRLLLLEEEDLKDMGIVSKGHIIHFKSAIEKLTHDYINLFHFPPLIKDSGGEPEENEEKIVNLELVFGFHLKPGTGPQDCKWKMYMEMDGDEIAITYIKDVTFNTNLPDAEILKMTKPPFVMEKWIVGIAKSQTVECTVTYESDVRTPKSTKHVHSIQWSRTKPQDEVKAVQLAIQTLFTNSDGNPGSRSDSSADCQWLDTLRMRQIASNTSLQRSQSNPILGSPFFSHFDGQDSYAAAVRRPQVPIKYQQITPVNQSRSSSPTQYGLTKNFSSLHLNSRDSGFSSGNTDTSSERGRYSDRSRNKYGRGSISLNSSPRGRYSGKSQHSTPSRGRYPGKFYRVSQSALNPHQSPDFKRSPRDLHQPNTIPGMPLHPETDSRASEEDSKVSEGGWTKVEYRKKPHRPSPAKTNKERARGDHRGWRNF

| Structure (SMILES) | inhibition (GEN2.2 [1]) | inhibition [2] | inhibition (GEN2.2 [3]) | inhibition [4] | inhibition [5] | inhibition [6] | inhibition [7] | inhibition [8] | IC50 [9] | inhibition [10] | inhibition [11] | inhibition [12] | inhibition [13] | inhibition [14] | inhibition [15] | inhibition [16] |
| --- | --- | --- | --- | --- | --- | --- | --- | --- | --- | --- | --- | --- | --- | --- | --- | --- |
| CNc1cc(Oc2cc(C(=O)Nc3cc(-n4cnc(C)c4)cc(C(F)(F)F)c3)ccc2C)ncn1 | inactive | 43.6% | inactive |  |  |  |  |  |  |  |  |  |  |  |  |  |
| CCN1CCN(Cc2ccc(NC(=O)c3ccc(C)c(Oc4ccnc5[nH]ccc45)c3)cc2C(F)(F)F)CC1 | Active |  | Active | 16.2% | 13.4% | 2.9% | 13.6% | 7.8% | 102 nM | -6.5% | 35.7% | 7.8% | -0.8% | 74.7% | 15.4% | 69.8% |
| CCN1CCN(Cc2ccc(NC(=O)c3ccc(C)c(/C=C/c4cnc5[nH]ccc5c4OC)c3)cc2C(F)(F)F)CC1 |  |  |  | 12.7% | 7.4% | 6.7% | 8% | 10.7% | 238 nM | 9.2% | 16.9% | 30.7% | -2.7% | 61.8% | 1% | 63.7% |
| CNc1cc(Oc2cc(C(=O)Nc3cc(N4CCN(C)CC4)cc(C(F)(F)F)c3)ccc2C)ncn1 |  | 31.8% |  |  |  |  |  |  |  |  |  |  |  |  |  |  |
